# ChEMBL document CHEMBL1147430, “Inhibition of alpha-chymotrypsin with thiol-bearing substrate analogues in the presence of zinc ion” (Bioorg Med Chem Lett, 2004)
# pIC50: −log10 of the molar value. Calls of active or inactive are those of the source. The rule behind the calls is not given here.
# Legend:
# Chymotrypsinogen B [1] = molecular target: T1, Chymotrypsinogen B (Homo sapiens, UniProt P17538); test: Inhibitory activity (up to 2 mM) against chymotrypsinogen in the absence of Zn(II); no inhibition
# Chymotrypsinogen B [2] = molecular target: T1, Chymotrypsinogen B; test: Inhibitory activity against chymotrypsinogen in the presence of Zn(II) (500 uM)
# Outline: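 Alpha-chymotrypsin at a final 0.4 μg/mL is added to a mix of Suc-AAPF-pNA (300 μM), ZnCl2 (500 μM) and varied inhibitor concentrations in pH 7.5 buffer (50 mM CaCl2, 50 mM Tris). Initial rates are followed at 405 nm at 25 °C. IC50 is read from a plot of % residual activity versus inhibitor concentration.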
# T1 sequence (P17538 34-164 limits assumed, other chains not shown): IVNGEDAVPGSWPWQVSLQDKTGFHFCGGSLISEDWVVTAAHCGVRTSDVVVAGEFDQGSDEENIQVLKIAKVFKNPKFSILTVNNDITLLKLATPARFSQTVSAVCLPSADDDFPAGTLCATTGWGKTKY
# T1 sequence (P17538 167-263 limits assumed, other chains not shown): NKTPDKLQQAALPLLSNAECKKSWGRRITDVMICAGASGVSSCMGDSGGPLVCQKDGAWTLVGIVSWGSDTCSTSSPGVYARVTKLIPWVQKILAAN
inhibition (Chymotrypsinogen B [1]),pIC50 (Chymotrypsinogen B [2]),Structure (SMILES)
inactive,5.22,O=C(N[C@@H](CS)Cc1ccccc1)OCc1ccccc1
inactive,5.10,O=C(N[C@H](CS)Cc1ccccc1)[C@@H]1CCCN1C(=O)OCc1ccccc1
inactive,5.42,O=C(N[C@H](CS)Cc1ccccc1)OCc1ccccc1
inactive,< 2.52,O=C(N[C@@H](CO)Cc1ccccc1)OCc1ccccc1
inactive,4.64,O=C(N[C@H](CS)Cc1ccccc1)c1ccccc1
,< 2.52,O=C(N[C@H](CO)Cc1ccccc1)OCc1ccccc1
inactive,< 3.10,CC(=O)N[C@H](CS)Cc1ccccc1
